Results reported in ChEMBL document CHEMBL5252669, “Semisynthetic blasticidin S ester derivatives show enhanced antibiotic activity” (RSC Med Chem, 2023).
In brackets after ≈: the same amount, converted by molar mass. Activity calls are given as the source filed them. The rule behind the calls is not given here.

Key:
[1] = Selectivity index, ratio of CC50 for human MRC5 cells to IC50 for vancomycin-resistant Enterococcus; format: toxicity; conditions: read-out: Ratio CC50/IC50
[2] = tested on: Enterococcus faecalis; assay: Antibacterial activity against Enterococcus faecalis ATCC 29212 incubated for 20 hrs by broth microdilution method; conditions: ATCC 29212, 20 h
[3] = Selectivity index, ratio of CC50 for human MRC5 cells to IC50 for methicillin resistant Staphylococcus aureus; format: toxicity; conditions: read-out: Ratio CC50/IC50
[4] = tested on: Staphylococcus aureus; assay: Antibacterial activity against NorA deleted Staphylococcus aureus incubated for 16 hrs by broth microdilution method; format: functional, organism-based; conditions: for IC50: 16 h; for MIC: time 16 hrs
Summary of the method: (§1)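 Cation-adjusted Mueller-Hinton broth microdilution. Overnight cultures from single colonies were diluted to OD600 0.004. Final compound range was 256–2 μg mL−1 in 1:1 methanol/water vehicle, with doxycycline and vehicle controls. Plates were incubated 16 h at 37 °C. OD600 was normalized to controls, and MIC was the lowest concentration inhibiting >90% growth. Two biological replicates in duplicate; reported as a range.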

[5] = Cytotoxicity against human MRC5 cells incubated for 24 hrs by MTS assay; format: toxicity, cell-based
Summary of the method: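 MRC-5 lung fibroblasts seeded 5000 per well; medium replaced with compound 16–192 μg mL−1 or matching 1:1 methanol:water vehicle; 24 h, then MTS 3–4 h; absorbance 490 nm; viability relative to untreated cells, normalized to vehicle; CC50 from two independent assays in duplicate, mean ± SD.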

[6] = tested on: Saccharomyces cerevisiae; assay: Antifungal activity against Saccharomyces cerevisiae incubated for 16 hrs by broth microdilution method; format: functional
[7] = tested on: Candida albicans; assay: Antifungal activity against Candida albicans incubated for 16 hrs by broth microdilution method; format: functional
[8] = Selectivity index, ratio of CC50 for human MRC5 cells to IC50 for Acinetobacter baumannii ATCC 17978; format: toxicity; conditions: read-out: Ratio CC50/IC50
[9] = tested on: Staphylococcus aureus; assay: Antibacterial activity against wild type Staphylococcus aureus 8810 incubated for 16 hrs by broth microdilution method; format: functional, organism-based; conditions: for IC50: Staphylococcus aureus, 8810, 16 h; for MIC: Staphylococcus aureus, 8810, time 16 hrs; summary of the method: as §1
[10] = Selectivity index, ratio of CC50 for human MRC5 cells to IC50 for Enterococcus faecalis ATCC 29212; format: toxicity; conditions: read-out: Ratio CC50/IC50
[11] = Selectivity index, ratio of CC50 for human MRC5 cells to IC50 for NorA deleted Staphylococcus aureus; format: toxicity; conditions: read-out: Ratio CC50/IC50
[12] = Selectivity index, ratio of CC50 for human MRC5 cells to IC50 for Staphylococcus aureus; format: toxicity; conditions: read-out: Ratio CC50/IC50
[13] = Selectivity index, ratio of CC50 for human MRC5 cells to IC50 for Klebsiella pneumoniae ATCC 29665; format: toxicity; conditions: read-out: Ratio CC50/IC50
[14] = tested on: Klebsiella pneumoniae; assay: Antibacterial activity against Klebsiella pneumoniae ATCC 29665 incubated for 16 hrs by broth microdilution method; format: functional, organism-based; conditions: for IC50: ATCC 29665, 16 h; for MIC: ATCC 29665, time 16 hrs
[15] = Selectivity index, ratio of CC50 for human MRC5 cells to IC50 for MexAB-OprM deleted Pseudomonas aeruginosa; format: toxicity; conditions: read-out: Ratio CC50/IC50
[16] = tested on: Acinetobacter baumannii; assay: Antibacterial activity against Acinetobacter baumannii ATCC 17978 incubated for 16 hrs by broth microdilution method; format: functional, organism-based; conditions: for IC50: ATCC 17978, 16 h; for MIC: ATCC 17978, time 16 hrs
[17] = tested on: Pseudomonas aeruginosa; assay: Antibacterial activity against MexAB-OprM deleted Pseudomonas aeruginosa incubated for 16 hrs by broth microdilution method; format: functional, organism-based; conditions: for IC50: 16 h; for MIC: time 16 hrs
[18] = tested on: Staphylococcus aureus; assay: Antibacterial activity against methicillin resistant Staphylococcus aureus ATCC 43300 incubated for 16 hrs by broth microdilution method; format: functional, organism-based; conditions: for IC50: ATCC 43300, 16 h; for MIC: ATCC 43300, time 16 hrs; summary of the method: as §1
[19] = tested on: Enterococcus; assay: Antibacterial activity against vancomycin-resistant Enterococcus incubated for 20 hrs by broth microdilution method
[20] = tested on: Staphylococcus aureus; assay: Antibacterial activity against Staphylococcus aureus assessed as zone of inhibition incubated for 18 hrs by spot on lawn assay; format: functional, organism-based
Summary of the method: (§2)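 Overnight LB cultures diluted to OD600 0.01 in 0.7% LB top agar, overlaid on 1.5% LB agar; 5 mg mL−1 aqueous compound spotted at 35, 25, 10 and 5 μg with 1:1 water/methanol vehicle spot; 37 °C, 18 h; inhibition zone diameter measured by ruler.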

[21] = tested on: Staphylococcus aureus; assay: Antibacterial activity against NorA deleted Staphylococcus aureus assessed as zone of inhibition incubated for 18 hrs by spot on lawn assay; format: functional, organism-based; summary of the method: as §2
[22] = tested on: Enterococcus faecalis; assay: Antibacterial activity against Enterococcus faecalis ATCC 29212 assessed as zone of inhibition incubated for 18 hrs by spot on lawn assay; format: functional, organism-based; summary of the method: as §2
[23] = tested on: Staphylococcus aureus; assay: Antibacterial activity against methicillin resistant Staphylococcus aureus assessed as zone of inhibition incubated for 18 hrs by spot on lawn assay; format: functional, organism-based
Summary of the method: (§3)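 Spot-on-lawn assay. Plates of 1.5% agar in LB were overlaid with 0.7% LB agar seeded with overnight culture at 0.01 OD600. Aqueous 5 mg mL−1 solutions were spotted at 35, 25, 10 and 5 μg, with a 1:1 water/methanol vehicle spot. After 18 h at 37 °C, inhibition zone diameters were measured with a ruler.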

[24] = tested on: Enterococcus; assay: Antibacterial activity against vancomycin-resistant Enterococcus assessed as zone of inhibition incubated for 18 hrs by spot on lawn assay; format: functional, organism-based; summary of the method: as §3
[25] = tested on: Candida albicans; assay: Antifungal activity against Candida albicans assessed as zone of inhibition incubated for 18 hrs by spot on lawn assay; format: functional, organism-based; summary of the method: as §2

Structure (SMILES) | selectivity ratio [1] | IC50 [2] | MIC [2] | selectivity ratio [3] | IC50 [4] | MIC [4] | CC50 at 24 h [5] | MIC [6] | MIC [7] | selectivity ratio [8] | IC50 [9] | MIC [9] | selectivity ratio [10] | selectivity ratio [11] | selectivity ratio [12] | selectivity ratio [13] | IC50 [14] | MIC [14] | selectivity ratio [15] | IC50 [16] | also measured
CN(CC[C@H](N)CC(=O)N[C@H]1C=C[C@H](n2ccc(N)nc2=O)O[C@@H]1C(=O)OCc1ccccc1)C(=N)N | < 0.3 | 14.6 µg/mL (≈ 28.5 µM) | 16 µg/mL (≈ 31.2 µM) | 0.7 | 46.6 µg/mL (≈ 90.9 µM) | 128 µg/mL (≈ 250 µM) | 17.4 µg/mL (≈ 33.9 µM) | 128 µg/mL (≈ 250 µM) | > 128 µg/mL | 0.2 | 33 µg/mL (≈ 64.4 µM) | 128 µg/mL (≈ 250 µM) | 1.2 | 0.4 | 0.5 | 0.3 | 58.8 µg/mL (≈ 115 µM) | > 128 µg/mL | 0.2 | 85.1 µg/mL (≈ 166 µM) | MIC [16]: > 128 µg/mL; IC50 [17]: 89.3 µg/mL (≈ 174 µM); MIC [17]: > 128 µg/mL; IC50 [18]: 23.3 µg/mL (≈ 45.5 µM); MIC [18]: 32 µg/mL (≈ 62.4 µM); IC50 [19]: > 64 µg/mL; MIC [19]: 128 µg/mL (≈ 250 µM)
CCCOC(=O)[C@H]1O[C@@H](n2ccc(N)nc2=O)C=C[C@@H]1NC(=O)C[C@@H](N)CCN(C)C(=N)N | 0.4 | 10.5 µg/mL (≈ 22.6 µM) | 16 µg/mL (≈ 34.4 µM) | 0.6 | 20.6 µg/mL (≈ 44.3 µM) | 32 µg/mL (≈ 68.9 µM) | 10.2 µg/mL (≈ 22 µM) | 32 µg/mL (≈ 68.9 µM) | > 256 µg/mL | 0.2 | 14.5 µg/mL (≈ 31.2 µM) | 32 µg/mL (≈ 68.9 µM) | 1 | 0.5 | 0.7 | 0.2 | 60.1 µg/mL (≈ 129 µM) | 128 µg/mL (≈ 276 µM) | 0.2 | 42.3 µg/mL (≈ 91.1 µM) | Activity [20]: Active; Activity [21]: Active; Activity [22]: Active; Activity [23]: Active; MIC [16]: 128 µg/mL (≈ 276 µM); Activity [24]: Active; IC50 [17]: 61.6 µg/mL (≈ 133 µM); MIC [17]: > 128 µg/mL; IC50 [18]: 15.8 µg/mL (≈ 34 µM); MIC [18]: 32 µg/mL (≈ 68.9 µM); Activity [25]: inactive; IC50 [19]: 23.6 µg/mL (≈ 50.8 µM); MIC [19]: 128 µg/mL (≈ 276 µM)
CN(CC[C@H](N)CC(=O)N[C@H]1C=C[C@H](n2ccc(N)nc2=O)O[C@@H]1C(=O)O)C(=N)N.Cl | < 0.1 | 52.5 µg/mL | 128 µg/mL | 0.2 | > 256 µg/mL | > 256 µg/mL | 16.1 µg/mL | 16 µg/mL | 64 µg/mL | 0.2 | 77 µg/mL | 128 µg/mL | 0.3 | < 0.1 | 0.2 | 0.2 | 74.8 µg/mL | 128 µg/mL | 0.2 | 70.4 µg/mL | MIC [16]: 128 µg/mL; IC50 [17]: 73 µg/mL; MIC [17]: 128 µg/mL; IC50 [18]: 79.7 µg/mL; MIC [18]: 128 µg/mL; Activity [25]: Active; IC50 [19]: > 256 µg/mL; MIC [19]: > 256 µg/mL
CCCCCCOC(=O)[C@H]1O[C@@H](n2ccc(N)nc2=O)C=C[C@@H]1NC(=O)C[C@@H](N)CCN(C)C(=N)N | 0.1 | 11.4 µg/mL (≈ 22.5 µM) | 16 µg/mL (≈ 31.6 µM) | 0.4 | 18 µg/mL (≈ 35.5 µM) | 32 µg/mL (≈ 63.2 µM) | 18.4 µg/mL (≈ 36.3 µM) | 16 µg/mL (≈ 31.6 µM) | > 32 µg/mL | 0.3 | 27.1 µg/mL (≈ 53.5 µM) | 64 µg/mL (≈ 126 µM) | 1.6 | 1 | 0.7 | 0.3 | 67.1 µg/mL (≈ 132 µM) | 128 µg/mL (≈ 253 µM) | 0.2 | 52.4 µg/mL (≈ 103 µM) | MIC [16]: 128 µg/mL (≈ 253 µM); IC50 [17]: 77.2 µg/mL (≈ 152 µM); MIC [17]: > 128 µg/mL; IC50 [18]: 43.2 µg/mL (≈ 85.3 µM); MIC [18]: 128 µg/mL (≈ 253 µM); IC50 [19]: 140 µg/mL (≈ 276 µM); MIC [19]: 256 µg/mL (≈ 505 µM)
